From ChEMBL document CHEMBL1136943, “Nocathiacin analogs: Synthesis and antibacterial activity of novel water-soluble amides” (Bioorg Med Chem Lett, 2009) come the findings set out here.

Series [1] deals with Staphylococcus aureus. In words: Antibacterial activity against Staphylococcus aureus MB2865 in liquid culture by turbidity method. The class given is functional. The method, boiled down:
(§1)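 MIC is the lowest concentration giving 100% inhibition of bacterial growth in liquid culture, read by turbidity.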

For a further series, the system named is Streptococcus pneumoniae. Kind of series: Antibacterial activity against Streptococcus pneumoniae CL2883 in liquid culture by turbidity method. The class given is functional. The method, boiled down: as §1
For series [2], the system named is Enterococcus faecalis. In words: Antibacterial activity against Enterococcus faecalis C21560 in liquid culture by turbidity method. The series is classed as functional. The procedure, abridged: as §1
For series [3], the target named is T1, Type-2 angiotensin II receptor (Homo sapiens, UniProt P50052).
T1 sequence (P50052 whole entry): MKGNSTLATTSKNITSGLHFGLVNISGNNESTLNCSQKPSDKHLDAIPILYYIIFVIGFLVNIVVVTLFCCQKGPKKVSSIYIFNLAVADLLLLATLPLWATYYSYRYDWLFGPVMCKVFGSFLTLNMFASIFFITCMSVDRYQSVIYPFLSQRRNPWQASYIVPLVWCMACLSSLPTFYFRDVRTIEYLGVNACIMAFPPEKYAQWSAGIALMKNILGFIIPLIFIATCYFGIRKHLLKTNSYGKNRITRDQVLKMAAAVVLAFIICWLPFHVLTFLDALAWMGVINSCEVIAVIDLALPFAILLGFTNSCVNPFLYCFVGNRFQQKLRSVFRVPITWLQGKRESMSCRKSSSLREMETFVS
In words: Inhibition of AT2 receptor. The method, boiled down: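 AT2 IC50 derived from four dose levels per compound, following a published protocol.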

Series [4] has as its system Staphylococcus aureus. Kind of series: Antibacterial activity against Staphylococcus aureus infected in mouse model assessed as reduction of >= 2 log 10 cfu kidney burden. The series is classed as functional. The method, boiled down:
(§2)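 Systemic S. aureus infection mouse model (SATOA). Compounds were given iv; […]. Kidney bacterial burden (cfu) was compared with untreated control. ED99 is the dose giving a reduction of at least 2 log10 cfu in kidney burden.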

Series [5] deals with Staphylococcus aureus. In words: Antibacterial activity against Staphylococcus aureus infected iv bid dosed mouse model assessed as reduction of colony forming unit in kidney. The series is classed as functional. The procedure, abridged:
as §2

For series [6], the system named is Enterococcus faecalis. Kind of series: Antibacterial activity against Enterococcus faecalis. The class given is functional. The method, boiled down: as §1
Series [7] can be described thus: Solubility in water at pH 3.4. The class given is physicochemical. The method, boiled down: (§3)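 Amorphous powders from lyophilized material, as TFA salts; aqueous solubility measured by nephelometry.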
Series [8] is described as follows: Aqueous solubility by lyophilization solubility assay. The class given is physicochemical. The procedure, abridged: as §3

Structures are written as SMILES. ≈ marks a conversion by molar mass, not a printed value.

Regarding `CO/C(C)=C1/NC(=O)[C@H]([C@@H](C)O)NC(=O)c2csc(n2)-c2cc(O)c(-c3nc(C(=O)O)cs3)nc2-c2csc(n2)[C@@H]2COC(=O)c3c4c5c(cccc5n3O)COC(=O)[C@@H](O[C@H]3C[C@](C)(O)[C@H](N(C)C)[C@H](C)O3)[C@@H](OC4)[C@H](NC(=O)c3csc1n3)c1nc(cs1)C(=O)N2` [NOCATHIACIN ACID], the MIC (usually the lowest concentration found to suppress growth) in the series with Staphylococcus aureus [1] was 8 µg/mL (≈ 5.84 µM); in the series on Streptococcus pneumoniae it was 2 µg/mL (≈ 1.46 µM); against Enterococcus faecalis [2] it was above 8 µg/mL. The 50% inhibitory concentration (IC50) (usually the point on the concentration scale where inhibition reaches its midpoint) in series [3] was 1120 nM.
`CO/C(C)=C1/NC(=O)[C@H]([C@@H](C)O)NC(=O)c2csc(n2)-c2cc(O)c(-c3nc(C(=O)NCCNC(=O)CN4CCOCC4)cs3)nc2-c2csc(n2)[C@@H]2COC(=O)c3c4c5c(cccc5n3O)COC(=O)[C@@H](O[C@H]3C[C@](C)(O)[C@H](N(C)C)[C@H](C)O3)[C@@H](OC4)[C@H](NC(=O)c3csc1n3)c1nc(cs1)C(=O)N2`: in the series with Staphylococcus aureus [4], the ED99 was 0.05 mg/kg. Besides, the values for the MIC against Staphylococcus aureus [1], in the series with Streptococcus pneumoniae and in the series with Enterococcus faecalis [2] were 0.0038 µg/mL (≈ 0.00247 µM), 0.00048 µg/mL (≈ 0.000312 µM) and 0.06 µg/mL (≈ 0.039 µM), respectively. In [3], this compound showed a half-maximal inhibitory concentration (IC50) of 250 nM.
For `CC(=O)NC[C@H]1CN(c2ccc(N3CCOCC3)c(F)c2)C(=O)O1` [LINEZOLID], the ED99 in the series with Staphylococcus aureus [5] came to 12 mg/kg.
For `CO/C(C)=C1/NC(=O)[C@H]([C@@H](C)O)NC(=O)c2csc(n2)-c2cc(O)c(-c3nc(C(=O)N4CCN(C)CC4)cs3)nc2-c2csc(n2)[C@@H]2COC(=O)c3c4c5c(cccc5n3O)COC(=O)[C@@H](O[C@H]3C[C@](C)(O)[C@H](N(C)C)[C@H](C)O3)[C@@H](OC4)[C@H](NC(=O)c3csc1n3)c1nc(cs1)C(=O)N2`, the ED99 in the series with Staphylococcus aureus [4] amounted to 0.24 mg/kg. Besides, the values for the minimal inhibitory concentration (MIC) against Staphylococcus aureus [1], against Streptococcus pneumoniae and in the series with Enterococcus faecalis [2] were 0.06 µg/mL (≈ 0.0413 µM), 0.015 µg/mL (≈ 0.0103 µM) and 0.06 µg/mL (≈ 0.0413 µM), respectively. The compound further displayed an IC50 in [3] of 102 nM.
As for `C=C(NC(=O)c1csc(-c2nc3c(cc2O)-c2nc(cs2)C(=O)N[C@@H]([C@@H](C)O)C(=O)N/C(=C(\C)OC)c2nc(cs2)C(=O)N[C@@H]2c4nc(cs4)C(=O)N[C@@H](COC(=O)c4c5c6c(cccc6n4O)COC(=O)[C@@H](O[C@H]4C[C@](C)(O)[C@H](N(C)C)[C@H](C)O4)[C@H]2OC5)c2nc-3cs2)n1)C(N)=O` [MJ347-81F4 A], the minimal inhibitory concentration (MIC) in the series with Enterococcus faecalis [6] was found to be 0.015 µg/mL (≈ 0.0104 µM); against Staphylococcus aureus [1] it was 0.007 µg/mL (≈ 0.00487 µM); in the series on Streptococcus pneumoniae, 0.002 µg/mL (≈ 0.00139 µM); with Enterococcus faecalis [2], 0.03 µg/mL (≈ 0.0209 µM).
Consider `CO/C(C)=C1/NC(=O)[C@H]([C@@H](C)O)NC(=O)c2csc(n2)-c2cc(O)c(-c3nc(C(=O)NCCN(C)C)cs3)nc2-c2csc(n2)[C@@H]2COC(=O)c3c4c5c(cccc5n3O)COC(=O)[C@@H](O[C@H]3C[C@](C)(O)[C@H](N(C)C)[C@H](C)O3)[C@@H](OC4)[C@H](NC(=O)c3csc1n3)c1nc(cs1)C(=O)N2`, for which the ED99 in the series with Staphylococcus aureus [4] was determined as 0.17 mg/kg. In addition, the results for the minimal inhibitory concentration (MIC) in the series with Staphylococcus aureus [1], with Streptococcus pneumoniae and with Enterococcus faecalis [2] were 0.015 µg/mL (≈ 0.0104 µM), 0.00046 µg/mL (≈ 0.00032 µM) and 0.06 µg/mL (≈ 0.0417 µM), respectively. Further, it took 190 nM to reach half-maximal inhibition in series [3] (IC50).
For the compound `CO/C(C)=C1/NC(=O)[C@H]([C@@H](C)O)NC(=O)c2csc(n2)-c2cc(O)c(-c3nc(C(=O)NCCNC(=O)CN(C)C)cs3)nc2-c2csc(n2)[C@@H]2COC(=O)c3c4c5c(cccc5n3O)COC(=O)[C@@H](O[C@H]3C[C@](C)(O)[C@H](N(C)C)[C@H](C)O3)[C@@H](OC4)[C@H](NC(=O)c3csc1n3)c1nc(cs1)C(=O)N2`, the ED99 in the series with Staphylococcus aureus [4] turned out to be 0.2 mg/kg. For the same compound, the minimal inhibitory concentration (MIC) with Staphylococcus aureus [1] was 0.019 µg/mL (≈ 0.0127 µM); in the series on Streptococcus pneumoniae, 0.00059 µg/mL (≈ 0.000394 µM); with Enterococcus faecalis [2], 0.09 µg/mL (≈ 0.0601 µM). This compound also yielded an IC50 in series [3] of 78 nM.
For `CO/C(C)=C1/NC(=O)[C@H]([C@@H](C)O)NC(=O)c2csc(n2)-c2cc(OC)c(-c3nc(C(=O)NCCCN4CCN(C)CC4)cs3)nc2-c2csc(n2)[C@@H]2COC(=O)c3c4c5c(cccc5n3O)COC(=O)[C@@H](O[C@H]3C[C@](C)(O)[C@H](N(C)C)[C@H](C)O3)[C@@H](OC4)[C@H](NC(=O)c3csc1n3)c1nc(cs1)C(=O)N2`, in the series with Staphylococcus aureus [1], the lowest concentration to inhibit growth (MIC) was 0.09 µg/mL (≈ 0.0591 µM). Besides, the concentration for half-maximal inhibition (IC50) in series [3] turned out to be 850 nM.
Turning to `CO/C(C)=C1/NC(=O)[C@H]([C@@H](C)O)NC(=O)c2csc(n2)-c2cc(OC)c(-c3nc(C(=O)NCCCN4CCOCC4)cs3)nc2-c2csc(n2)[C@@H]2COC(=O)c3c4c5c(cccc5n3O)COC(=O)[C@@H](O[C@H]3C[C@](C)(O)[C@H](N(C)C)[C@H](C)O3)[C@@H](OC4)[C@H](NC(=O)c3csc1n3)c1nc(cs1)C(=O)N2.Cl`, the solubility (as a rule, how much of the substance goes into solution per volume) in series [7] was 68000 µg/mL.
`CO/C(C)=C1/NC(=O)[C@H]([C@@H](C)O)NC(=O)c2csc(n2)-c2cc(O)c(-c3nc(C(=O)NCC(=O)N4CCN(C)CC4)cs3)nc2-c2csc(n2)[C@@H]2COC(=O)c3c4c5c(cccc5n3O)COC(=O)[C@@H](O[C@H]3C[C@](C)(O)[C@H](N(C)C)[C@H](C)O3)[C@@H](OC4)[C@H](NC(=O)c3csc1n3)c1nc(cs1)C(=O)N2`: the ED99 with Staphylococcus aureus [4] is 0.13 mg/kg. Besides, the values for the MIC against Staphylococcus aureus [1], in the series on Streptococcus pneumoniae and with Enterococcus faecalis [2] were 0.0038 µg/mL (≈ 0.00252 µM), 0.00048 µg/mL (≈ 0.000318 µM) and 0.03 µg/mL (≈ 0.0199 µM), respectively.
With `CO/C(C)=C1/NC(=O)[C@H]([C@@H](C)O)NC(=O)c2csc(n2)-c2cc(O)c(-c3nc(C(=O)NCCCN(C)C)cs3)nc2-c2csc(n2)[C@@H]2COC(=O)c3c4c5c(cccc5n3O)COC(=O)[C@@H](O[C@H]3C[C@](C)(O)[C@H](N(C)C)[C@H](C)O3)[C@@H](OC4)[C@H](NC(=O)c3csc1n3)c1nc(cs1)C(=O)N2`, the ED99 with Staphylococcus aureus [4] is above 0.5 mg/kg. Moreover, the minimal inhibitory concentration (MIC) in the series on Staphylococcus aureus [1] was determined as 0.06 µg/mL (≈ 0.0413 µM); in the series with Streptococcus pneumoniae, 0.00095 µg/mL (≈ 0.000654 µM); against Enterococcus faecalis [2], 0.12 µg/mL (≈ 0.0826 µM).
As for `CO/C(C)=C1/NC(=O)[C@H]([C@@H](C)O)NC(=O)c2csc(n2)-c2cc(O)c(-c3nc(C(=O)N(C)CCN(C)C)cs3)nc2-c2csc(n2)[C@@H]2COC(=O)c3c4c5c(cccc5n3O)COC(=O)[C@@H](O[C@H]3C[C@](C)(O)[C@H](N(C)C)[C@H](C)O3)[C@@H](OC4)[C@H](NC(=O)c3csc1n3)c1nc(cs1)C(=O)N2`, in the series on Staphylococcus aureus [4], the ED99 was above 0.5 mg/kg. Moreover, the MIC against Staphylococcus aureus [1] was 0.06 µg/mL (≈ 0.0413 µM); in the series on Streptococcus pneumoniae, 0.0038 µg/mL (≈ 0.00261 µM); against Enterococcus faecalis [2], 0.12 µg/mL (≈ 0.0826 µM).
In [8], `CO/C(C)=C1/NC(=O)[C@H]([C@@H](C)O)NC(=O)c2csc(n2)-c2cc(O)c(-c3nc(C(=O)NCCCN4CCN(C)CC4)cs3)nc2-c2csc(n2)[C@@H]2COC(=O)c3c4c5c(cccc5n3O)COC(=O)[C@@H](O[C@H]3C[C@](C)(O)[C@H](N(C)C)[C@H](C)O3)[C@@H](OC4)[C@H](NC(=O)c3csc1n3)c1nc(cs1)C(=O)N2.O=C(O)C(F)(F)F` had a solubility above 10000 µg/mL.
With `CO/C(C)=C1/NC(=O)[C@H]([C@@H](C)O)NC(=O)c2csc(n2)-c2cc(O)c(-c3nc(C(=O)NCCCN(C)C)cs3)nc2-c2csc(n2)[C@@H]2COC(=O)c3c4c5c(cccc5n3O)COC(=O)[C@@H](O[C@H]3C[C@](C)(O)[C@H](N(C)C)[C@H](C)O3)[C@@H](OC4)[C@H](NC(=O)c3csc1n3)c1nc(cs1)C(=O)N2.O=C(O)C(F)(F)F`, the solubility in series [8] is above 10000 µg/mL.
The same measure, in the same setting: the same measure for `CO/C(C)=C1/NC(=O)[C@H]([C@@H](C)O)NC(=O)c2csc(n2)-c2cc(O)c(-c3nc(C(=O)NCCCN4CCOCC4)cs3)nc2-c2csc(n2)[C@@H]2COC(=O)c3c4c5c(cccc5n3O)COC(=O)[C@@H](O[C@H]3C[C@](C)(O)[C@H](N(C)C)[C@H](C)O3)[C@@H](OC4)[C@H](NC(=O)c3csc1n3)c1nc(cs1)C(=O)N2.O=C(O)C(F)(F)F`: above 10000 µg/mL.
